According to ChEMBL document CHEMBL1149096 (J Med Chem, 2004):
Square brackets hold non-standard residues; d marks the D form. Peptide text beside a SMILES is read from it. NMeF = CN[C@@H](Cc1ccccc1)C(=O)O

Key:
[1] = target: Delta-type opioid receptor (Mus musculus) (UniProt P32300); conditions: Vas deferens; filed as agonist
[2] = target: Delta-type opioid receptor (Mus musculus, UniProt P32300); test: Inhibitory concentration required for 50 percent inhibition of opioid receptor delta 1 induced contractions in mouse vas deferens (MVD) smooth muscle contraction assays; type: functional
In short: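 Electrically stimulated MVD (male ICR mice, 25-40 g) and GPI longitudinal muscle myenteric plexus strips (male Hartley guinea pigs, 250-500 g). Baths held 37 °C oxygenated Krebs bicarbonate (Mg-free for MVD), tension 1 g GPI / 0.5 g MVD. Stimulation 0.1 Hz, 0.4 ms pulses (2 ms MVD), supramaximal voltage. […] IC50 from two to four tissues by nonlinear least squares.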

Mu-type opioid receptor = Mu-type opioid receptor (Cavia porcellus, UniProt P97266); test: Inhibitory concentration for inhibition of Opioid receptor mu 1 induced contractions in guinea pig ileum (GPI) smooth muscle assays; type: functional, tissue-based
In short: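 Electrically stimulated MVD (male ICR mice, 25-40 g) and GPI longitudinal muscle myenteric plexus strips (male Hartley guinea pigs, 250-500 g). Baths held 37 °C oxygenated Krebs bicarbonate (Mg-free for MVD), tension 1 g GPI / 0.5 g MVD. Stimulation 0.1 Hz, 0.4 ms pulses (2 ms MVD), supramaximal voltage. IC50 from two to four tissues by nonlinear least squares.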

[3] = target: Mu-type opioid receptor (Cavia porcellus) (UniProt P97266); conditions: Ileum, filed as agonist
Sequence of Mu-type opioid receptor (Cavia porcellus) (P97266 whole entry): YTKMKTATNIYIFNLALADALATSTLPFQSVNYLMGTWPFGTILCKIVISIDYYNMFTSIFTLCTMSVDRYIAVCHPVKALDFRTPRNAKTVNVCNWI

Sequence of Mu-type opioid receptor (P97266 whole entry): as above
Sequence of Delta-type opioid receptor (Mus musculus) (P32300 whole entry): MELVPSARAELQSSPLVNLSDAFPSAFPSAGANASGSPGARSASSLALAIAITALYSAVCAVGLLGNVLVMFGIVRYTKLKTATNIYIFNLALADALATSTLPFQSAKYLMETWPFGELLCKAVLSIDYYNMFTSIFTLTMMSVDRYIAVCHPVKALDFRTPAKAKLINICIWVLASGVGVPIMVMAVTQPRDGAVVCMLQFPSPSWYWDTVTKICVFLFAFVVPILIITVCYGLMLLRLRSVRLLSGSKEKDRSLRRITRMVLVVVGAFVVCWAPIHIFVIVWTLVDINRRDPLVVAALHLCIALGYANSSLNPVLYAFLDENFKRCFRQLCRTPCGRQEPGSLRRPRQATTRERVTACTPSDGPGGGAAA
Sequence of Delta-type opioid receptor (P32300 whole entry): as above

In the case of `CN(C(=O)[C@@H]1CCCN1C(=O)[C@@H](N)Cc1ccc(O)cc1)[C@@H](Cc1ccccc1)C(=O)N1CCC[C@@H]1C(N)=O` (H-YP[NMeF][dP]-NH2), the Ke [1] is reported as “Agonist”, the IC50 [2] is reported as 243 nM and the IC50 (Mu-type opioid receptor) is reported as 59.4 nM. For the same molecule, the Ke [3] was “Agonist”.
